For the assay, the target named is Metabotropic glutamate receptor 5 (Homo sapiens, UniProt P41594). As to the kind of experiment: Displacement of [3H]M-MPEP from mGluR5 (unknown origin) at 1 uM measured after 60 mins relative to control. An outline of the steps:
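Rat cerebrocortical membranes or membranes from A18 cells expressing human mGlu5a, incubated with [³H]M-MPEP and test compound at 1 µM in 50 mM Tris pH 7.6 with 2 mM MgCl₂ and 2 mM CaCl₂, 60 min at 25°C. Non-specific binding was taken with […]. Result is % displacement, run in duplicate or triplicate.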
On the technique in general: Loss of bound radioactivity is the signal in a displacement assay; it reports binding, not function.

Sequence of Metabotropic glutamate receptor 5 (P41594 21-1212 limits assumed): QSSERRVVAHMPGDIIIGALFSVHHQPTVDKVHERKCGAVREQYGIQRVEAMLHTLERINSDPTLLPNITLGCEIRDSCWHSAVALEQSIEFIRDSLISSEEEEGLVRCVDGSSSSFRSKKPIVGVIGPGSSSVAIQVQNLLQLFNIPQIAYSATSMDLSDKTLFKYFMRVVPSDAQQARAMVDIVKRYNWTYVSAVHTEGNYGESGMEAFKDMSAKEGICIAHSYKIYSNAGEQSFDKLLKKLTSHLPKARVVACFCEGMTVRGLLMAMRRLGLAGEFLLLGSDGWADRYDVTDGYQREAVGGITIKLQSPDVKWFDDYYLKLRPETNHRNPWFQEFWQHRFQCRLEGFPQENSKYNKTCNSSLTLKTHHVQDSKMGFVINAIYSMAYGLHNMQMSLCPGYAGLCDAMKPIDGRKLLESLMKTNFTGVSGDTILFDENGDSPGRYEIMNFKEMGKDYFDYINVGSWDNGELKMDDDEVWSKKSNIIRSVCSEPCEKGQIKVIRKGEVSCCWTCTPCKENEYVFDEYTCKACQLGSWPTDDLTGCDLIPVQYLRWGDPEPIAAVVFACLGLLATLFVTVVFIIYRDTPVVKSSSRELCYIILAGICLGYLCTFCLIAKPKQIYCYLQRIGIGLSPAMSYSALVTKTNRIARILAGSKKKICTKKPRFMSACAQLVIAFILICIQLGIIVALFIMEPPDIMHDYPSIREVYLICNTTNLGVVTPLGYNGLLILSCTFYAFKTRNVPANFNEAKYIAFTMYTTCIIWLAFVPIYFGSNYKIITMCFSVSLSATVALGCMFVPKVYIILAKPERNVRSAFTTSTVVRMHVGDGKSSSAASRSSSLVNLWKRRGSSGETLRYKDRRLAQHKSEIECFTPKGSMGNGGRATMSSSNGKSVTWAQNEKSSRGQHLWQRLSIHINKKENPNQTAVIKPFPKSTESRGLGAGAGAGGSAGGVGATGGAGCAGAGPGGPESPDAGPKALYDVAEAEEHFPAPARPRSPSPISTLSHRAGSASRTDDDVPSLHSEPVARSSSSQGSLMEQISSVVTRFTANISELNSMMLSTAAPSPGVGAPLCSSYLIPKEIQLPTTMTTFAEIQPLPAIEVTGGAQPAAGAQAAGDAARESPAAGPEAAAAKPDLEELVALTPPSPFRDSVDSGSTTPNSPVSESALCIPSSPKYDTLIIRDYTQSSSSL

For orientation: inhibition means the change of the read-out against control, counted positive when it falls. In the case of `COc1ccc(S(=O)(=O)c2cnc3ccc(F)cc3c2N2CCOCC2)cc1Cl`, the inhibition worked out at 26%.
Next, `O=S(=O)(c1ccc(F)c(F)c1)c1cnc2ccc(F)cc2c1N1CCOCC1`: 10%; `O=S(=O)(c1cc(F)cc(F)c1)c1cnc2cc(Cl)ccc2c1N1CCOCC1`: 67%.
Next, `O=S(=O)(c1ccccc1)c1cnc2ccccc2c1Nc1ccccc1`: 3.6%.
Turning to `CC1CCN(c2c(S(=O)(=O)c3ccc(Cl)cc3)cnc3ccc(F)cc23)CC1`, the inhibition worked out at 80%.
Turning to `CC1CCN(c2c(S(=O)(=O)c3ccc(Cl)c(Cl)c3)cnc3cc(F)ccc23)CC1`, the inhibition was 94%.
In the case of `Cc1cc(C)cc(S(=O)(=O)c2cnc3ccc(F)cc3c2N2CCC(C)CC2)c1`, the inhibition amounted to 83%.
To `COc1ccc(S(=O)(=O)c2cnc3ccc(F)cc3c2N2CCC(C)CC2)cc1OC` belongs 54%.
In the case of `O=S(=O)(c1cc(F)cc(F)c1)c1cnc2ccc(F)cc2c1N1CCOCC1`, the inhibition came out at 3%.
Next, `COc1ccc2ncc(S(=O)(=O)c3cc(C)cc(C)c3)c(N3CCC(C)CC3)c2c1`: 79%; `COc1ccc2ncc(S(=O)(=O)c3cccc(C#N)c3)c(N3CCC(C)CC3)c2c1`: 90%.
For the compound `Cc1ccc(S(=O)(=O)c2cnc3cc(Cl)ccc3c2N2CCC(C)CC2)cc1C`, the inhibition was found to be 86%.
Take `O=S(=O)(c1cc(Cl)cc(Cl)c1)c1cnc2c(F)cccc2c1N1CCOCC1`: the inhibition is 77%.
Take `Cc1ccc(S(=O)(=O)c2cnc3ccc(Cl)cc3c2N2CCC(C)CC2)cc1C`: the inhibition was 84%.
Next, `COc1ccc2ncc(S(=O)(=O)c3cc(Cl)cc(Cl)c3)c(N3CCOCC3)c2c1`: 23%; `CC1CCN(c2c(S(=O)(=O)c3ccc(Cl)cc3)cnc3cc(F)ccc23)CC1`: 90%.
To `Cc1ccc2ncc(S(=O)(=O)c3cc(Cl)cc(Cl)c3)c(N3CCOCC3)c2c1` belongs 70%.
Regarding `CC1CCN(c2c(S(=O)(=O)c3cccc(F)c3)cnc3cc(Cl)ccc23)CC1`, the inhibition fell in the range of 5.6 to 96%.
As for `COc1cccc(S(=O)(=O)c2cnc3ccc(Cl)cc3c2N2CCOCC2)c1`, the inhibition was 28%.
Next, `COc1ccc2ncc(S(=O)(=O)c3cccc(Cl)c3)c(N3CCC(C)CC3)c2c1`: -3%; `CC1CCN(c2c(S(=O)(=O)c3ccc(F)c(F)c3)cnc3c(F)cccc23)CC1`: 93%.
On to `N#Cc1cccc(S(=O)(=O)c2cnc3cc(F)ccc3c2N2CCSCC2)c1`, for which the inhibition stood at 80.9%.
To `COc1ccc2ncc(S(=O)(=O)c3ccc(Cl)cc3)c(N3CCC(C)CC3)c2c1` belongs 91%.
For `Cc1ccc(S(=O)(=O)c2cnc3cc(Cl)ccc3c2N2CCC(C)CC2)cc1Cl`, the inhibition stood at 89%.
In the case of `O=S(=O)(c1ccc(Cl)cc1)c1cnc2cc(Cl)ccc2c1N1CCOCC1`, the inhibition came to 55%.
With `COc1ccc(S(=O)(=O)c2cnc3cc(F)ccc3c2N2CCOCC2)cc1Cl`, the inhibition was determined as 53%.
As to `Cc1ccc(S(=O)(=O)c2cnc3ccc(F)cc3c2N2CCOCC2)cc1F`, the inhibition turned out to be 28%.
For `COc1cccc(S(=O)(=O)c2cnc3cc(F)ccc3c2N2CCOCC2)c1`, the inhibition is 72%.
Next, `O=S(=O)(c1ccc(Cl)c(Cl)c1)c1cnc2cc(Cl)ccc2c1N1CCOCC1`: 86%; `CC1CCN(c2c(S(=O)(=O)c3cc(F)cc(F)c3)cnc3c(F)cccc23)CC1`: 9%; `COc1ccc(S(=O)(=O)c2cnc3ccc(F)cc3c2N2CCOCC2)cc1`: 18%.
As for `N#Cc1ccc(S(=O)(=O)c2cnc3cc(Cl)ccc3c2N2CCOCC2)cc1`, the inhibition came out at 2%.
`O=S(=O)(c1ccc(F)c(F)c1)c1cnc2cc(Cl)ccc2c1N1CCOCC1`: the inhibition was 49%.
To `CC1CCN(c2c(S(=O)(=O)c3ccc(F)c(F)c3)cnc3cc(F)ccc23)CC1` belongs 94%; to `O=S(=O)(c1ccc(F)cc1)c1cnc2cc(Cl)ccc2c1N1CCC(CO)CC1`, 75%; to `COCC1CCN(c2c(S(=O)(=O)c3cc(F)cc(F)c3)cnc3cc(F)ccc23)CC1`, 83%.
Next, `O=S(=O)(c1cccc(Cl)c1)c1cnc2cc(Cl)ccc2c1N1CCOCC1`: 81%.
To `O=S(=O)(c1cccc(Cl)c1)c1cnc2ccc(F)cc2c1N1CCOCC1` belongs 40%; to `CC1CCN(c2c(S(=O)(=O)c3cccc(Cl)c3)cnc3ccc(Cl)cc23)CC1`, 92%; to `Cc1ccc(S(=O)(=O)c2cnc3ccc(F)cc3c2N2CCC(C)CC2)cc1Cl`, 91%.
As for `COc1ccc2ncc(S(=O)(=O)c3ccc(C)c(Cl)c3)c(N3CCOCC3)c2c1`, the inhibition turned out to be 28%.
Next, `O=S(=O)(c1ccc(Cl)cc1)c1cnc2ccc(F)cc2c1N1CCOCC1`: 78%.
In the case of `O=S(=O)(c1cc(Cl)cc(Cl)c1)c1cnc2cc(F)ccc2c1N1CCOCC1`, the inhibition was determined as 74%.
Next, `COc1ccc(S(=O)(=O)c2cnc3ccc(F)cc3c2N2CCOCC2)cc1OC`: -5%; `COc1cccc(S(=O)(=O)c2cnc3ccc(C)cc3c2N2CCOCC2)c1`: 65%; `COc1ccc(S(=O)(=O)c2cnc3cc(Cl)ccc3c2N2CCC(C)CC2)cc1Cl`: 93%.
`CC1CCN(c2c(S(=O)(=O)c3ccc(C#N)cc3)cnc3ccc(Cl)cc23)CC1`: the inhibition turned out to be 31%.
To `COc1ccc2ncc(S(=O)(=O)c3ccc(Cl)c(Cl)c3)c(N3CCC(C)CC3)c2c1` belongs 87%.
Next, `CC1CCN(c2c(S(=O)(=O)c3ccccc3)cnc3cc(F)ccc23)CC1`: 87%; `COc1cccc(S(=O)(=O)c2cnc3cc(F)ccc3c2N2CCC(C)CC2)c1`: 90%.
To `Cc1cc(C)cc(S(=O)(=O)c2cnc3ccc(C)cc3c2N2CCOCC2)c1` belongs 47%; to `CC1CCN(c2c(S(=O)(=O)c3ccc(F)c(Cl)c3)cnc3cc(F)ccc23)CC1`, 94%.
On to `O=S(=O)(c1ccc(Cl)c(Cl)c1)c1cnc2c(F)cccc2c1N1CCOCC1`, for which the inhibition was found to be 86%.
To `Cc1ccc2ncc(S(=O)(=O)c3cc(F)cc(F)c3)c(N3CCC(C)CC3)c2c1` belongs 72%.
Next, `COc1ccc(S(=O)(=O)c2cnc3c(F)cccc3c2N2CCOCC2)cc1`: 33%; `COc1ccc(S(=O)(=O)c2cnc3cc(Cl)ccc3c2N2CCOCC2)cc1`: 41%.
`CC1CCN(c2c(S(=O)(=O)c3cccc(C#N)c3)cnc3cc(Cl)ccc23)CC1`: the inhibition was 94%.
Next, `Cc1ccc2ncc(S(=O)(=O)c3ccc(F)cc3)c(N3CCC(C)CC3)c2c1`: 90%; `COc1cccc(S(=O)(=O)c2cnc3cc(Cl)ccc3c2N2CCOCC2)c1`: 70%; `CC1CCN(c2c(S(=O)(=O)c3cc(Cl)cc(Cl)c3)cnc3cc(F)ccc23)CC1`: 87%.
Regarding `CC1CCN(c2c(S(=O)(=O)c3cccc(C#N)c3)cnc3ccc(Cl)cc23)CC1`, the inhibition stood at 90%.
As to `COc1ccc(S(=O)(=O)c2cnc3cc(F)ccc3c2N2CCC(C)CC2)cc1`, the inhibition is 90%.
To `COc1ccc(S(=O)(=O)c2cnc3c(F)cccc3c2N2CCC(C)CC2)cc1` belongs 67%; to `O=S(=O)(c1ccc(F)cc1)c1cnc2c(F)cccc2c1N1CCOCC1`, 34%.
Consider `Cc1ccc2ncc(S(=O)(=O)c3ccccc3)c(N3CCC(C)CC3)c2c1`, for which the inhibition stood at 67%.
Turning to `Cc1ccc(S(=O)(=O)c2cnc3ccc(Cl)cc3c2N2CCC(C)CC2)cc1Cl`, the inhibition was determined as 81%.
On to `CC1CCN(c2c(S(=O)(=O)c3ccccc3)cnc3c(F)cccc23)CC1`, for which the inhibition came to 13%.
Next, `O=S(=O)(c1ccccc1)c1cnc2ccc(F)cc2c1N1CCOCC1`: 81%; `O=S(=O)(c1ccc(F)c(F)c1)c1cnc2cc(F)ccc2c1N1CCOCC1`: 56%; `COCC1CCN(c2c(S(=O)(=O)c3cccc(F)c3)cnc3cc(F)ccc23)CC1`: 70.5%.
Next, `CC1CCN(c2c(S(=O)(=O)c3cc(F)cc(F)c3)cnc3cc(F)ccc23)CC1`: 77 to 77.2%.
For `Cc1ccc(S(=O)(=O)c2cnc3cc(Cl)ccc3c2N2CCC(C)CC2)cc1F`, the inhibition was 85%.
In the case of `COc1ccc2ncc(S(=O)(=O)c3ccc(OC)c(OC)c3)c(N3CCC(C)CC3)c2c1`, the inhibition is -3%.
Next, `CC1CCN(c2c(S(=O)(=O)c3ccc(F)cc3)cnc3ccc(F)cc23)CC1`: 87%; `CC1CCN(c2c(S(=O)(=O)c3cccc(F)c3)cnc3c(F)cccc23)CC1`: 62%; `COc1ccc2ncc(S(=O)(=O)c3ccc(Cl)c(Cl)c3)c(N3CCOCC3)c2c1`: 29%.
Next, `CC1CCN(c2c(S(=O)(=O)c3cccc(Cl)c3)cnc3ccc(F)cc23)CC1`: 92%.
For `O=S(=O)(c1ccc(F)c(Cl)c1)c1cnc2ccc(Cl)cc2c1N1CCOCC1`, the inhibition worked out at 39%.
On to `CC1CCN(c2c(S(=O)(=O)c3ccc(Cl)cc3)cnc3cc(Cl)ccc23)CC1`, for which the inhibition was determined as 91%.
Turning to `CC1CCN(c2c(S(=O)(=O)c3ccccc3)cnc3ccc(F)cc23)CC1`, the inhibition was 40%.
To `Cc1ccc2ncc(S(=O)(=O)c3ccc(C#N)cc3)c(N3CCC(C)CC3)c2c1` belongs 55%; to `Cc1ccc2ncc(S(=O)(=O)c3ccc(F)c(F)c3)c(N3CCOCC3)c2c1`, 24%; to `Cc1ccc(S(=O)(=O)c2cnc3cc(Cl)ccc3c2N2CCOCC2)cc1`, 12%.
To `COc1ccc2ncc(S(=O)(=O)c3ccc(OC)c(OC)c3)c(N3CCOCC3)c2c1` belongs 1%.
Next, `O=S(=O)(c1cccc(F)c1)c1cnc2cc(Cl)ccc2c1N1CCOCC1`: 32%; `CC1CCN(c2c(S(=O)(=O)c3cccc(Cl)c3)cnc3cc(Cl)ccc23)CC1`: 92%.

(Values after ChEMBL document CHEMBL4052615, “Discovery of 4-amino-3-arylsulfoquinolines, a novel non-acetylenic chemotype of metabotropic glutamate 5 (mGlu5) receptor negative allosteric modulators” (Eur J Med Chem, 2017).)
